In the array DNA melting data of Ke et al. (doi:10.1101/2024.01.08.574731):

What was measured:
[1] = folding enthalpy; higher = less favourable; fluorescence melt of hairpins on a sequencing array, two-state fit; conditions: sodium 0.088 M
In short: (§1)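 Folding enthalpy and melting temperature come from bootstrapped two-state fits to Cy3 fluorescence of library hairpins carrying annealed Cy3 and quencher oligos on a sequenced MiSeq flow cell. Imaging was done in 50 mM Na-HEPES pH 8.0, 25 mM NaCl, stepping by 2.5 °C up to 60 °C, and signals were normalised to pre-quench Cy3 and to control constructs. Results of four replicates were combined by inverse variance, and fitted temperatures were raised by 9.35 °C to match UV melts.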

[2] = melting temperature; fluorescence melt of hairpins on a sequencing array, two-state fit, raised by 9.35 °C to match UV melts; conditions: sodium 0.088 M
In short: as §1

GCCACGCGAAAGCATTGC ((.(.((....)).).)) showed a folding enthalpy [1] of -11.6 kcal/mol and a Tm [2] of 28.7 °C.

In the case of GCCACGCGAAAGCGATGC ((..(((....)))..)), the folding enthalpy [1] was -12.7 kcal/mol and the Tm [2] was 43.3 °C.

GCCACGCGAAAGCGGAGC ((..(((....)))..)) gave a folding enthalpy [1] of -17.1 kcal/mol and a Tm [2] of 54.4 °C.

GCCACGCGAAAGCTTAGC ((.(.((....)).).)) gave a folding enthalpy [1] of -6.78 kcal/mol and a Tm [2] of 30.1 °C.

GCCAGAACGAAAGTTGGC (((..(((....)))))) showed a folding enthalpy [1] of -35.8 kcal/mol and a Tm [2] of 49.8 °C.

For GCCAGACCGAAAGGTGGC (((..(((....)))))), the folding enthalpy [1] was -42.4 kcal/mol and the Tm [2] was 53.7 °C.

With GCCAGACGAAAGTCGGC (((.(((....)))))) the folding enthalpy [1] was -27.6 kcal/mol and the Tm [2] was 66.6 °C.

Work on GCCAGAGCGAAAGCTGGC (((..(((....)))))) yielded a folding enthalpy [1] of -31.3 kcal/mol and a Tm [2] of 60 °C.

GCCAGAGGAAACCCTGGC (((((.(....).))))) showed a folding enthalpy [1] of -41 kcal/mol and a Tm [2] of 52.4 °C.

GCCAGAGGAAACTCTGAC (.(((((....))))).) showed a folding enthalpy [1] of -18.3 kcal/mol and a Tm [2] of 38.6 °C.

With GCCAGCGAAAGCTAAGGC ((((((....)))..))) the folding enthalpy [1] was -21.2 kcal/mol and the Tm [2] was 53.7 °C.

GCCAGCGAAAGCTCCGGC ((((((....)))..))) gave a folding enthalpy [1] of -19.9 kcal/mol and a Tm [2] of 44.5 °C.

GCCAGGAAACTGGC (((((....))))) showed a folding enthalpy [1] of -38.2 kcal/mol and a Tm [2] of 63.2 °C.

With GCCAGGCGAAAGCAAGGC (((..((....))..))) the folding enthalpy [1] was -26.5 kcal/mol and the Tm [2] was 60.6 °C.

Sequence GCCAGGCGAAAGCCACGC ((..(((....)))..)) has a folding enthalpy [1] of -13.1 kcal/mol and a Tm [2] of 38.8 °C.

In the case of GCCAGGCGAAAGCCATGC ((..(((....)))..)), the folding enthalpy [1] was -13.6 kcal/mol and the Tm [2] was 42.3 °C.

Work on GCCAGGCGAAAGCCCTGC ((..(((....)))..)) yielded a folding enthalpy [1] of -12.4 kcal/mol and a Tm [2] of 45.1 °C.

Work on GCCAGGCGAAAGCCGAGC ((..(((....)))..)) yielded a folding enthalpy [1] of -13.3 kcal/mol and a Tm [2] of 52.2 °C.

Sequence GCCAGGCGAAAGCGGGGC (((..((....))..))) has a folding enthalpy [1] of -23.9 kcal/mol and a Tm [2] of 63.2 °C.

With GCCAGGCGAAAGCTTTGC ((.(.((....)).).)) the folding enthalpy [1] was -11.5 kcal/mol and the Tm [2] was 33.4 °C.

In the case of GCCAGTCGAAAGACGGC (((.(((....)))))), the folding enthalpy [1] was -33.8 kcal/mol and the Tm [2] was 61.6 °C.

Work on GCCAGTTCGAAAGAAGGC (((..(((....)))))) yielded a folding enthalpy [1] of -20.2 kcal/mol and a Tm [2] of 37.1 °C.

Work on GCCATACCGAAAGGTGGC (((..(((....)))))) yielded a folding enthalpy [1] of -24.4 kcal/mol and a Tm [2] of 53.4 °C.

In the case of GCCATACGAAAGTAGGGC (((.(((....))).))), the folding enthalpy [1] was -38 kcal/mol and the Tm [2] was 60.5 °C.

GCCATCGAAAGATACGGC ((((((....)))..))) showed a folding enthalpy [1] of -26.4 kcal/mol and a Tm [2] of 41.5 °C.

Work on GCCATCGAAAGATAGGC ((((((....))).))) yielded a folding enthalpy [1] of -30.3 kcal/mol and a Tm [2] of 50.1 °C.

For GCCATCGGAAACGATGAC (.(((((....))))).), the folding enthalpy [1] was -16 kcal/mol and the Tm [2] was 48.6 °C.

Sequence GCCATGACGAAAGTCGGC (((..(((....)))))) has a folding enthalpy [1] of -20 kcal/mol and a Tm [2] of 51 °C.

In the case of GCCATGCGAAAGCACAGC ((..(((....)))..)), the folding enthalpy [1] was -11.2 kcal/mol and the Tm [2] was 36.6 °C.

GCCATGGGAAACCATAGC ((.((((....)))).)) showed a folding enthalpy [1] of -25.6 kcal/mol and a Tm [2] of 36.5 °C.

In the case of GCCATTCCGAAAGGAGGC (((..(((....)))))), the folding enthalpy [1] was -18.4 kcal/mol and the Tm [2] was 44.2 °C.

Sequence GCCATTTCGAAAGAAGGC (((..(((....)))))) has a folding enthalpy [1] of -25.1 kcal/mol and a Tm [2] of 33.1 °C.

With GCCCAAACGAAAGTTGGC (((..(((....)))))) the folding enthalpy [1] was -19.2 kcal/mol and the Tm [2] was 45 °C.

GCCCAAGGAAACCTAGGC (((.(.(....).).))) gave a folding enthalpy [1] of -22.2 kcal/mol and a Tm [2] of 32.8 °C.

GCCCAAGGAAACTTGAGC ((.((((....)))).)) gave a folding enthalpy [1] of -25.1 kcal/mol and a Tm [2] of 37.7 °C.

GCCCACGAAAGTGAAGGC ((((((....)))..))) showed a folding enthalpy [1] of -28.2 kcal/mol and a Tm [2] of 52.1 °C.

GCCCACGAAAGTGTAGGC ((((((....)))..))) showed a folding enthalpy [1] of -24.5 kcal/mol and a Tm [2] of 52.8 °C.

GCCCACGGAAACGCGGGC ((((.((....)).)))) gave a folding enthalpy [1] of -47.5 kcal/mol and a Tm [2] of 62.3 °C.

GCCCAGCCGAAAGGCGGC (((..(((....)))))) gave a folding enthalpy [1] of -10.6 kcal/mol and a Tm [2] of 62.4 °C.

GCCCAGCGAAAGCACGGC (((..((....))..))) showed a folding enthalpy [1] of -18.4 kcal/mol and a Tm [2] of 52.1 °C.

For GCCCAGCGAAAGCATGGC (((..((....))..))), the folding enthalpy [1] was -16 kcal/mol and the Tm [2] was 56 °C.

Sequence GCCCAGCGAAAGCCGAGC ((.(.((....)).).)) has a folding enthalpy [1] of -7.29 kcal/mol and a Tm [2] of 40.6 °C.

Sequence GCCCAGCGAAAGCTATGC ((..(((....)))..)) has a folding enthalpy [1] of -5.13 kcal/mol and a Tm [2] of 25.6 °C.

Work on GCCCAGCGAAAGCTTAGC ((..(((....)))..)) yielded a folding enthalpy [1] of -8.7 kcal/mol and a Tm [2] of 32.8 °C.

GCCCATGGAAACATGAGC ((.((((....)))).)) showed a folding enthalpy [1] of -27.9 kcal/mol and a Tm [2] of 43.1 °C.
